Data set [1] concerns INS1. The experiment in a line: Cytoprotective activity in endoplasmic reticulum stressed rat INS-1 cells assessed as rescue from tunicamycin-mediated reduction in cell viability at 10 uM after 72 hrs by CellTiter-Glo assay relative to control. Type of data set: functional. In a few lines:
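INS-1 cells seeded at 3 × 10³/well and exposed for 72 h to Tm 0.1 μg/ml plus compound. Viability measured as ATP by CellTiter-Glo. Tm alone was set to 0% and DMSO without Tm to 100% rescue. Values are the mean of three experiments. EC50 was derived for survival.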

Data set [2] in a line: Effect on 2.5 mM glucose-stimulated insulin secretion in rat INS-1 cells preincubated for 24 hrs followed by glucose addition and subsequent incubation for 45 mins by ELISA. Type of data set: ADME, cell-based. Particulars: ins1, 0.75 h. In a few lines:
(§1)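 INS-1 cells seeded at 1 × 10⁵/well and treated 24 h with compounds (with or without Tm). They were washed in Krebs-HEPES buffer pH 7.4 with 1% BSA, preincubated 1 h in 2.5 mM glucose, then stimulated 45 min with 2.5 or 20 mM glucose. Secreted insulin was measured by ELISA and normalized to Bradford total protein. The index is 20 mM/2.5 mM secretion from triplicate wells.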

A short description of data set [3]: Inhibition of endoplasmic reticulum stress-mediated upregulation of CHOP mRNA expression in tunicamycin-treated rat INS-1 cells at 10 uM by qRT-PCR method. It is filed as functional, cell-based. The settings on record: INS1, TDE = time-dependent effect. In a few lines:
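INS-1 cells seeded at 4 × 10⁵/well and treated with Tm 0.1 μg/ml plus compound, either for 8 h at indicated concentrations or for indicated times at 10 μM. CHOP mRNA was measured by qRT-PCR with rat primers, normalized to rat cyclophilin A, and reported as fold change.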

In data set [4] the target is DNA damage-inducible transcript 3 protein (Mus musculus) (UniProt P35639). As to the kind of experiment: Inhibition of endoplasmic reticulum stress-induced CHOP activity in tunicamycin-treated C57BL/6 mouse primary pancreatic islet beta cells assessed as DNA fragmentation at 10 uM after 24 hrs by TUNEL assay (reference value: 40.4%). Also noted: scale not given: the % may be the effect or the level left. The procedure, abridged: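 Primary islet cells from C57BL/6 mice were cultured in CMRL-1066/10% FBS and treated 24 h with Tm 1 μg/ml plus 10 μM compound or DMSO. Cells were fixed in 4% PFA, permeabilized in Triton/citrate, TUNEL-stained (1 h, 37°C), and co-stained for insulin and DAPI. TUNEL+ insulin+ cells were counted as mean ± SD of five wells (~50 islets, 3 mice).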
DNA damage-inducible transcript 3 protein (Mus musculus), sequence (P35639 whole entry, the tested form may be a part): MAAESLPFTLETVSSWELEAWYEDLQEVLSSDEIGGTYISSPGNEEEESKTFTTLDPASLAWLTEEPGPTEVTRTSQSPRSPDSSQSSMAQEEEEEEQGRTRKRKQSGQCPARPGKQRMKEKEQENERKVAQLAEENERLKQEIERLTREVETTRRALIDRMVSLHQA

Data set [5] deals with DNA damage-inducible transcript 3 protein (Rattus norvegicus) (UniProt Q62857). As to the kind of experiment: Inhibition of endoplasmic reticulum stress-induced CHOP activity in rat INS-1 cells assessed as suppression of tunicamycin-induced PARP cleavage at 20 uM after 2 to 24 hrs by Western blot method. It is filed as cell-based. Particulars: INS1. The procedure, abridged: (§2)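 INS-1 cells seeded at 8 × 10⁵ per 60-mm dish and treated with or without compound, with or without Tm, for the indicated times. Lysates (20 μg protein) were run on 7% SDS-PAGE and blotted with anti-caspase-3 and anti-PARP (1:1000) to detect cleavage. α-Tubulin served as loading control.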
DNA damage-inducible transcript 3 protein (Rattus norvegicus), sequence (Q62857 whole entry): as the sequence (P35639 whole entry, the tested form may be a part) above, with T9A, L10F, T70A, R74S, E97D, P111A, P114A, Q142L counted along it

A short description of data set [6]: Inhibition of endoplasmic reticulum stress-mediated upregulation of CHOP protein expression in tunicamycin-treated rat INS-1 cells at 20 uM after 2 to 8 hrs by Western blot method. Type of data set: functional, cell-based. Particulars: INS1. In a few lines: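 INS-1 cells seeded at 8 × 10⁵ per 60-mm dish and treated with Tm and 20 μM compound or DMSO. Lysates (20 μg protein) were run on 7% SDS-PAGE and blotted with anti-CHOP (1:1000). α-Tubulin served as loading control.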

The test system of data set [7] is INS1. The experiment in a line: Cytoprotective activity in endoplasmic reticulum stressed rat INS-1 cells assessed as rescue from tunicamycin-mediated reduction in cell survival after 72 hrs by CellTiter-Glo assay. Particulars: INS1, 72 h.
For data set [8], the system named is Mus musculus. The experiment in a line: Antidiabetic activity in streptozotocin-induced diabetic C57BL/6 mouse model assessed as decrease in blood glucose level at 20 mg/kg, ip administered for 5 consecutive days with streptozotocin followed by 2 more weeks compound addition without streptozotocin measured every 3 day of compound dosing by glucometer relative to control. Type of data set: functional, organism-based. In a few lines:
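Ten-week-old male C57BL/6 mice given STZ 50 mg/kg i.p. (in Na-citrate) once daily for 5 days, together with test agent 20 mg/kg i.p. (2 mg/ml in 10% DMSO/saline; n = 7) or vehicle (n = 6). Dosing without STZ then continued for 2 more weeks. Fasting (5 h) tail blood glucose read by glucometer every third day.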

Data set [9] deals with Mus musculus. As to the kind of experiment: Antidiabetic activity in streptozotocin-induced diabetic C57BL/6 mouse model assessed as total pancreatic islet area at 20 mg/kg, ip administered for 5 consecutive days with streptozotocin followed by 2 more weeks compound addition without streptozotocin measured post last dose by DAPI staining-based confocal microscopy (reference value: 21.3 +/- 4.4%). Type of data set: functional.

For data set [10], the target named is DNA damage-inducible transcript 3 protein (Rattus norvegicus) (UniProt Q62857). The experiment in a line: Inhibition of endoplasmic reticulum stress-induced CHOP activity in rat INS-1 cells assessed as suppression of tunicamycin-induced caspase-3 cleavage at 20 uM after 2 to 24 hrs by Western blot method. It is filed as cell-based. Particulars: INS1. In a few lines: as §2

Data set [11] has the same target. The experiment in a line: Inhibition of endoplasmic reticulum stress-induced CHOP activity in rat INS-1 cells assessed as decrease in brefeldin A-induced cell death by measuring cell viability at 5 to 20 uM after 72 hrs by CellTiter-Glo assay. The settings on record: INS1. Type of data set: cell-based. The procedure, abridged: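 INS-1 cells treated 72 h with or without brefeldin A 0.2 μg/ml in the presence of DMSO or compound at indicated concentrations. Viability measured by CellTiter-Glo. Means ± SD of quadruplicates.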

The subject of data set [12] is Mus musculus. The experiment in a line: Antidiabetic activity in streptozotocin-induced diabetic C57BL/6 mouse model assessed as increase in level of insulin-positive beta cells per pancreatic islet at 20 mg/kg, ip administered for 5 consecutive days with streptozotocin followed by 2 more weeks compound addition without streptozotocin measured post last dose by DAPI staining-based confocal microscopy relative to control. Type of data set: functional, organism-based.

Data set [13] has as its target DNA damage-inducible transcript 3 protein (Rattus norvegicus) (UniProt Q62857). As to the kind of experiment: Inhibition of endoplasmic reticulum stress-induced CHOP activity in rat INS-1 cells assessed as restoration of tunicamycin-mediated reduction of 20 mM glucose-stimulated insulin secretion preincubated for 24 hrs followed by glucose addition and subsequent incubation for 45 mins by ELISA. It is filed as cell-based. Particulars: INS1. In a few lines: as §1

Data set [14] shares this target. As to the kind of experiment: Inhibition of endoplasmic reticulum stress-induced CHOP activity in rat INS-1 cells assessed as decrease in sodium palmitate-induced cell death by measuring cell viability at 2.5 to 20 uM after 72 hrs by CellTiter-Glo assay. It is filed as cell-based. Particulars: INS1. In a few lines: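 INS-1 cells switched to DMEM/1% FBS/1% BSA and stressed with sodium palmitate (from 5 mM stock in 5% BSA; final 0.2 mM). Treated 72 h with DMSO or compound. Viability measured by CellTiter-Glo. Means ± SD of quadruplicates.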

Data set [15] in a line: Effect on basal CHOP mRNA expression in rat INS-1 cells at 10 uM after 2 to 8 hrs by qRT-PCR method. It is filed as ADME, cell-based. Particulars: ins1, 10 µM. The procedure, abridged: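 INS-1 cells seeded at 4 × 10⁵/well and exposed to DMSO or 10 μM compound without Tm for the indicated times. Total RNA (2 μg) was reverse transcribed. CHOP mRNA was measured by qRT-PCR with rat primers, normalized to rat cyclophilin A, and expressed as fold change.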

Calls of active or inactive are those of the source. No cut-off for these calls is given here.

Consider `CCc1ccc(-n2nnc(C(=O)Nc3cccc(F)c3)c2C)cc1`, for which the “%max” value with INS1 [1] came out at 87%. The Activity result in data set [2] was “Non-toxic”; in data set [4] it was 9%; in the data set with Mus musculus [9], 44.2%; in data set [15] it was “Non-toxic”. For the same compound, in data set [3], the inhibition result was “tde”. The inhibition result in data set [5], in data set [6], in [10], in [11], in [13] and in data set [14] was “Active” in each case. In addition, in the data set on INS1 [7], the EC50 is 2.8 µM. In addition, the result in the data set on Mus musculus [8] and with Mus musculus [12] was Active.

These data come from ChEMBL document CHEMBL3797120, “Identification of 1,2,3-triazole derivatives that protect pancreatic β cells against endoplasmic reticulum stress-mediated dysfunction and death through the inhibition of C/EBP-homologous protein expression” (Bioorg Med Chem, 2016).
